Measured values pooled from the literature.
Lines come from different studies, so protocols differ.
Target: Rho-associated protein kinase 1 (ROCK1, Homo sapiens, UniProt Q13464)

SMILES | effect on | mode | method | cells | tested at | measurement | value
C=CC(=O)Nc1cc(Nc2nccc(Nc3cc(Cl)c(F)cc3C(C)(C)O)n2)c(OC)cc1N1CC[C@@H](N(C)C)C1 | enzyme activity | inhibitor |  |  | 1 µM | inhibition | 0%
Cc1nc(N2CC[C@@H](O)C2)ncc1-c1cc(C(F)(F)F)cc2[nH]ncc12 | binding |  | competition with immobilised ligand |  | 1 µM | remaining binding | 91%
CNc1cc(Oc2cc(C(=O)Nc3cc(N4CCN(C)CC4)cc(C(F)(F)F)c3)ccc2C)ncn1 | target engagement in cells | inhibitor | chemoproteomics | Huh-7 | 1 µM | inhibition | -28.8%
CNC(=O)c1cc(Oc2ccc(NC(=O)Nc3ccc(Cl)c(C(F)(F)F)c3)cc2)ccn1 | enzyme activity | inhibitor |  |  | 0.3 µM | inhibition | 0%
N#CCCc1ccc2c(c1)-c1[nH]c3ccc([N+](=O)[O-])cc3c1CC(=O)N2 | cell-free assay |  |  |  | 0.5 µM | remaining signal | 38.9%
CC/C(=N\NC(=O)NCc1cccc(O)c1)c1ccc(O)c(C)c1O | enzyme activity | inhibitor |  |  | 0.1 µM | inhibition | 65.5%
Cn1cncc1C1=CN(c2ncnc3[nH]cnc23)CCS1 | enzyme activity | inhibitor | radiometric |  | 50 nM | inhibition | 27%
CN(c1ccnc(CNc2nc(Nc3ccc4c(c3)CC(=O)N4)ncc2C(F)(F)F)n1)S(C)(=O)=O | cell-free assay |  | competition with immobilised ligand |  | 1 µM | remaining binding | 49%
Cc1ccc(Nc2nccc(N(C)c3ccc4c(C)n(C)nc4c3)n2)cc1S(N)(=O)=O | enzyme activity | inhibitor |  |  | 0.3 µM | inhibition | -1%
O=C(Nc1cnn(-c2csc(C(=O)NC3COC3)c2)c1)Nc1ccccc1Cl | enzyme activity | inhibitor |  |  | 5 µM | remaining activity | 109%
COc1cc2ncnc(Nc3ccc(Oc4ccccc4)c(C)c3C)c2cc1OC | enzyme activity | inhibitor |  |  | 1 µM | inhibition | -12%
COc1ccc2c(c1)O[C@@H](c1ccc(OC)c(OC)c1)C[C@H]2NC(=O)C1(c2ccc3c(c2)OC(F)(F)O3)CC1 | cell-free assay |  | competition with immobilised ligand |  | 1 µM | remaining binding | 89%
CCN(CC)CCNC(=O)c1c(C)[nH]c(/C=C2\C(=O)Nc3ccc(F)cc32)c1C | enzyme activity | inhibitor |  |  | 10 µM | inhibition | 26%
COc1cccc2c(NCc3ccccc3)nc(-n3c(N)nc4ccccc43)nc12 | target engagement in cells | inhibitor | chemoproteomics |  | 20 mM | inhibition | 2.2%
CCN(CC)c1ccc(C2=NNC(=O)CC2C)cc1[N+](=O)[O-] (centres unmarked) | enzyme activity | inhibitor |  |  | 10 µM | remaining activity | 109%
CN(C)CC#Cc1ccc(OCCCc2sc(N3CCc4cccc(C(=O)Nc5nc6ccccc6s5)c4C3)nc2C(=O)O)c(F)c1 | cell-free assay |  | competition with immobilised ligand |  | 1 µM | remaining binding | 100%
C[S+]([O-])c1ccc(-c2nc(-c3ccncc3)c(-c3ccc(F)cc3)[nH]2)cc1 (centres unmarked) | cell-free assay |  |  |  | 0.5 µM | remaining signal | 102%
CC(C)(C)c1nc2c(s1)c1nc(N)ncc1c1ccc(NS(=O)(=O)c3c(F)cccc3F)c(F)c12 | enzyme activity | inhibitor | radiometric |  | 1 µM | remaining activity | 98%
CCS(=O)(=O)c1cc2cc(C[C@](O)(CC(C)(C)c3ccc(F)cc3C(N)=O)C(F)(F)F)[nH]c2cn1 | cell-free assay |  | competition with immobilised ligand |  | 1 µM | remaining binding | 84%
COc1cc(Cl)c(C(=O)N[C@@H](CN[C@H]2CC[C@@H](N)CC2)Cc2ccc(C#N)cc2)cc1-c1ccc(CN[C@H](C)c2ccc(C)cc2)o1 | enzyme activity | inhibitor |  |  | 1 µM | remaining activity | 105%
Cc1cc(NC(=O)c2cccc3cc(-c4cccc5[nH]nc(N)c45)ccc23)ccc1F | enzyme activity | inhibitor |  |  | 0.1 µM | activity vs control | 110%
CSc1nc(C)c(-c2ccnc(Nc3ccc(N4CCOCC4)cc3)c2)[nH]1 | enzyme activity | inhibitor |  |  | 10 µM | inhibition | -4.2%
O=C1NC(=O)c2cc(Nc3ccc(F)cc3)c(Nc3ccc(F)cc3)cc21 | cell-free assay |  |  |  | 0.5 µM | remaining signal | 96.7%
O=C1NC(c2ccccn2)Sc2ccccc21 (centres unmarked) | cell-free assay |  | competition with immobilised ligand |  | 1 µM | remaining binding | 82%
Nc1ncnc2occ(-c3ccc(NC(=O)Nc4cc(C(F)(F)F)ccc4F)cc3)c12 | cell-free assay | inhibitor |  |  | 20 µM | remaining signal | 0.1%
C[C@@H]1CN(c2cc(-c3nn(C)c4ccc(OC5(C)CC5)cc34)ncn2)C[C@H](C)O1 | cell-free assay |  | competition with immobilised ligand |  | 1 µM | remaining binding | 100%
CCCOc1ccc(OC)c(F)c1C(=O)c1ccc(C(=O)N[C@@H]2CNC[C@H]2NC(=O)c2ccc3[nH]ncc3c2)cc1 | enzyme activity | inhibitor |  |  | 10 µM | remaining activity | 8%
c1ccc(N2CCN(Cc3nc4ccccc4[nH]3)CC2)nc1 | binding |  | competition with immobilised ligand |  | 1 µM | remaining binding | 100%
CN(C)C1CCN(CC#Cc2nn(C3CCCC3)c3nc(NCc4ccccc4)ncc23)C1 (centres unmarked) | enzyme activity | inhibitor | FRET |  | 1 µM | inhibition | -1%
